In ChEMBL document CHEMBL4251566 (Eur J Med Chem, 2018):

What was measured:
Ramos [1] = assay: Antiproliferative activity against human Ramos cells at 1.25 to 40 uM by CCK-8 assay; format: functional, cell-based; conditions: TDE = time-dependent effect
Procedure, shortened: (§1)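 CCK-8 viability assay. Cells were seeded at 3000/well in RPMI-1640 with 10% FBS at 37 °C, 5% CO2, for 4 h before treatment. Exposure was 72 h at five concentrations (1.25, 5, 10, 20, 40 µM), each in five replicates. Absorbance was read at 450 nm. IC50 came from dose-response curves, as the mean of at least three separate experiments.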

Ramos [2] = assay: Induction of apoptosis in human Ramos cells assessed as viable cells at 5 uM after 72 hrs by Annexin V-FITC/propidium iodide staining based flow cytometry (reference value: 98.7%); format: functional; conditions: read-out: Activity
Ramos [3] = assay: Induction of apoptosis in human Ramos cells assessed as necrotic cells at 20 uM after 72 hrs by Annexin V-FITC/propidium iodide staining based flow cytometry (reference value: 0.7%); format: functional
Ramos [4] = assay: Antitumor activity against human Ramos cells xenografted in po dosed CB17/SCID mouse assessed as reduction in tumor growth administered as qd for 14 days; format: functional, organism-based
Procedure, shortened: (§2)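 Female CB17/SCID mice, 5–6 weeks old and 20–25 g, received 3×10⁶ Ramos cells in 0.1 mL PBS subcutaneously in the right axilla. From day 3 after implantation, dosing was oral at 30 or 60 mg/kg for 14 days; vehicle controls got oral 25% PEG-400. Tumor volume was A×B²/2 from caliper diameters. Tumor weight was taken at sacrifice, and body weight was tracked. n = 5.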

Ramos [5] = assay: Induction of apoptosis in human Ramos cells assessed as early apoptotic cells at 20 uM after 72 hrs by Annexin V-FITC/propidium iodide staining based flow cytometry (reference value: 0.0%); format: functional
Ramos [6] = assay: Induction of apoptosis in human Ramos cells assessed as late apoptotic cells at 10 uM after 72 hrs by Annexin V-FITC/propidium iodide staining based flow cytometry (reference value: 0.5%); format: functional
Raji = assay: Antiproliferative activity against human Raji cells after 72 hrs by CCK-8 assay; format: functional, cell-based; procedure, shortened: as §1
Ramos [7] = assay: Induction of apoptosis in human Ramos cells assessed as necrotic cells at 10 uM after 72 hrs by Annexin V-FITC/propidium iodide staining based flow cytometry (reference value: 0.7%); format: functional
[8] = molecular target: Tyrosine-protein kinase BTK (Homo sapiens, UniProt Q06187); assay: Inhibition of BTK phosphorylation in human NAMALWA cells after 48 hrs by immunoblot analysis; format: cell-based
Sequence of Tyrosine-protein kinase BTK (Q06187 whole entry): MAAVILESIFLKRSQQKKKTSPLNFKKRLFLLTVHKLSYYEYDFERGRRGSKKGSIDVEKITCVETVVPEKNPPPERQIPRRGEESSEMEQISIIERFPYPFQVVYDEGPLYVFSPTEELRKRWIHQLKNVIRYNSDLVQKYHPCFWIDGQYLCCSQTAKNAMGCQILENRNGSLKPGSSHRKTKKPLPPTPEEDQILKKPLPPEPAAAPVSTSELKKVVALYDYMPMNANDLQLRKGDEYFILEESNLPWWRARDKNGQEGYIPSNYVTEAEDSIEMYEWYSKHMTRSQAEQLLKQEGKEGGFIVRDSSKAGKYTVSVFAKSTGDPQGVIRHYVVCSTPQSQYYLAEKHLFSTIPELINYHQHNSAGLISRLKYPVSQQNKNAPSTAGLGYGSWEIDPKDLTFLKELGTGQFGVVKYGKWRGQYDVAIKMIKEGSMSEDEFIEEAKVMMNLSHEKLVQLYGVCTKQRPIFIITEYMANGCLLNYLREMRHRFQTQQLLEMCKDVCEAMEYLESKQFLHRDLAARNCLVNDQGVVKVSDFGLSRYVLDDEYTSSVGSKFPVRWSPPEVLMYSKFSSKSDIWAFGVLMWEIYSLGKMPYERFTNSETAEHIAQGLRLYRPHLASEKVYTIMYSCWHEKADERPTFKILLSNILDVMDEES
Procedure, shortened: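 Namalwa cells were treated with 1, 5 or 10 µM for 48 h. Lysates were cleared at 14,000 g for 15 min at 4 °C, and 50 µg of protein was run on 8–12% SDS-PAGE and transferred to PVDF. Membranes were blocked in 5% milk for 2 h and incubated with primary antibody overnight at 4 °C. Detection was by ECL, with band IOD normalized to β-actin.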

Ramos [9] = assay: Induction of apoptosis in human Ramos cells assessed as early apoptotic cells at 5 uM after 72 hrs by Annexin V-FITC/propidium iodide staining based flow cytometry (reference value: 0.0%); format: functional
Ramos [10] = assay: Antitumor activity against human Ramos cells xenografted in CB17/SCID mouse assessed as tumor growth inhibition at 30 mg/kg, po qd for 14 days; format: functional; conditions: 336 h, read-out: TGI; procedure, shortened: as §2
Ramos [11] = assay: Induction of apoptosis in human Ramos cells assessed as viable cells at 20 uM after 72 hrs by Annexin V-FITC/propidium iodide staining based flow cytometry (reference value: 98.7%); format: functional; conditions: read-out: Activity
Ramos [12] = assay: Induction of apoptosis in human Ramos cells assessed as total apoptosis rate at 5 uM after 72 hrs by Annexin V-FITC/propidium iodide staining based flow cytometry relative to control

Row | IC50 (Raji) [µM] | inhibition [8] | Compound | Activity (Ramos [1]) | viability at 5 µM (Ramos [2]) [%] | Activity (Ramos [3]) [%] | TGI (Ramos [4]) | Activity (Ramos [5]) [%] | Activity (Ramos [6]) [%] | Activity (Ramos [7]) [%] | Activity (Ramos [9]) [%] | inhibition in vivo at 30 mg/kg (Ramos [10]) [%] | viability at 20 µM (Ramos [11]) [%] | Activity (Ramos [12]) [%]
1 | 9.32 | Dose-dependent effect | C=CC(=O)Nc1cccc(Nc2nc(Nc3ccc(OCCCN4CCOCC4)cc3)ncc2Cl)c1 | Tde | 34.4 | 3.5 | Dose-dependent effect | 61.6 | 9.6 | 2.7 | 50.8 | 36.6 | 16.3 | 59
2 | 8.89 | Dose-dependent effect | C=CC(=O)Nc1cccc(Nc2nc(Nc3ccc(OCC(=O)N4CCOCC4)c(Cl)c3)ncc2Cl)c1 | Tde | 37.2 | 0.4 | Dose-dependent effect | 65.1 | 10.9 | 1.1 | 54.8 | 24.4 | 20.1 | 61.8
